According to PMC10644204 (Pharmacology Research & Perspectives, 2023):

Tests used:
QT interval = details: supratherapeutic vs therapeutic doses; cited from earlier work
[1] = Plasma pharmacokinetics, part 2 main QTc study; assay type: in vivo, human; details: human, plasma, oral, 400 mg
Summary of the method: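 Moderate-fat meal 30 min before each dose. Plasma sampled predose on Days 1, 5, 6 and 7, and on Day 7 at 0.5–24 h postdose. Test compound assayed by validated UHPLC-MS/MS (3.00–1000 ng mL−1).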

healthy participants [2] = assay type: in vivo, human; details: moxifloxacin 400 mg single dose
healthy participants [3] = experiment: Safety assessments; assay type: in vivo, human; details: part 2, Moxifloxacin 400 mg (N = 40)
Summary of the method: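 Part 2 healthy participants confined from Day −2 of period 1 to Day 9 of period 4. […] AEs monitored throughout, recording duration, severity, causality and outcome, alongside safety ECGs, laboratory tests, physical examination and vital signs.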

## COc1cnc(-n2cnc(C)n2)c2c1c(C(=O)C(=O)N1CCN(C(=O)c3ccccc3)CC1)cn2COP(=O)(O)O [fostemsavir]
QT interval
  QT prolongation: QT prolongation with supratherapeutic doses but not therapeutic doses

## COc1c(N2C[C@@H]3CCCN[C@@H]3C2)c(F)cc2c(=O)c(C(=O)O)cn(C3CC3)c12 [Moxifloxacin, moxifloxacin, reference compound]
[1]
  Cmax: 1960 ng/mL
  Tmax: 4 h
Healthy participants [2]
  Observations of ΔQTcF >30 ms: no participants
Healthy participants [3]
  AE: Abdominal pain: 1 (3) n (%)
  AE: Acne: 0 n (%)
  AE: Diarrhea: 0 n (%)
  AE: Gastrointestinal disorders: 2 (5) n (%)
  AE: General disorders and administration site conditions: 1 (3) n (%)
  AE: Immune system disorders: 1 (3) n (%)
  AE: Infections and infestations: 0 n (%)
  AE: Maculopapular rash: 0 n (%)
  AE: Medical device site dermatitis: 0 n (%)
  AE: Nausea: 0 n (%)
  AE: Nervous system disorders: 2 (5) n (%)
  AE: Renal and urinary disorders: 1 (3) n (%)
  AE: Reproductive system and breast disorders: 0 n (%)
  AE: Respiratory, thoracic, and mediastinal disorders: 0 n (%)
  AE: Skin and subcutaneous tissue disorders: 0 n (%)
  AE: Vessel puncture site pain: 1 (3) n (%)
  Any AE: 4 (10) n (%)
  Any drug-related AE: 2 (5) n (%)
  Drug-related AE: Abdominal pain: 1 (3) n (%)
  Drug-related AE: Acne: 0 n (%)
  Drug-related AE: Diarrhea: 0 n (%)
  Drug-related AE: Fatigue: 0 n (%)
  Drug-related AE: Gastrointestinal disorders: 1 (3) n (%)
  Drug-related AE: General disorders and administration site conditions: 0 n (%)
  Drug-related AE: Maculopapular rash: 0 n (%)
  Drug-related AE: Nausea: 0 n (%)
  Drug-related AE: Pruritus: 0 n (%)
  Drug-related AE: Renal and urinary disorders: 1 (3) n (%)
  Drug-related AE: Skin and subcutaneous tissue disorders: 0 n (%)
  Drug-related AE: Urinary hesitation: 1 (3) n (%)
Healthy participants [3]; listed as moxifloxacin
  Any drug-related AE: 2 n (%)

## Cc1cc(/C=C/C#N)cc(C)c1Nc1ccnc(Nc2ccc(C#N)cc2)n1 [rilpivirine]
QT interval
  QT prolongation: QT prolongation with supratherapeutic doses but not therapeutic doses
